Measurements reported in ChEMBL document CHEMBL2069205 (Bioorg Med Chem Lett, 2012).

Key:
[1] = biological target: T1, Potassium voltage-gated channel subfamily KQT member 1 (Homo sapiens, UniProt P51787); assay: Activation of Kv7.1 channel expressed in CHO cells assessed as depolarization-induced […] after 3 mins by patch clamp assay relative to control; assay type: cell-based; conditions: 0.05 h, read-out: %max
T1 sequence (P51787 whole entry): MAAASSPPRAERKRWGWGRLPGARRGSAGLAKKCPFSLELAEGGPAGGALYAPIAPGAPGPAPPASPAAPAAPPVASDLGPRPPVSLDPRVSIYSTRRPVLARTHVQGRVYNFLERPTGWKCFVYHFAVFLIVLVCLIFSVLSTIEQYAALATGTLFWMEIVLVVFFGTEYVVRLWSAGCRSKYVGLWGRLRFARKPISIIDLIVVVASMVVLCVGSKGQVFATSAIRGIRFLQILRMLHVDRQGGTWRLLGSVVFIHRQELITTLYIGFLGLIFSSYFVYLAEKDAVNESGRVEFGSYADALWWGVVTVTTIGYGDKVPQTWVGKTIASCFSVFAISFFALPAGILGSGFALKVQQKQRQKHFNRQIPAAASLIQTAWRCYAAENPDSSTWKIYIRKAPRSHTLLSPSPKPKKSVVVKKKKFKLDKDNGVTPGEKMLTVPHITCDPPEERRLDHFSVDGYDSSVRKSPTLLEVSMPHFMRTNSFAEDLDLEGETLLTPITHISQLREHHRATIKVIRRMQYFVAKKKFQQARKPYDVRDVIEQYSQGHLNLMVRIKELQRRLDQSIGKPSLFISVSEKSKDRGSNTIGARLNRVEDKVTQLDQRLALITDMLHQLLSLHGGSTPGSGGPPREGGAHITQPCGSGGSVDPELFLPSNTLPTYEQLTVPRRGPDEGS
In short: (§1)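 CHO cells stably expressing KCNQ1 were run by perforated (amphotericin B, 50 µg/ml) population patch clamp in pH 7.4 HEPES extracellular solution. Cells were held at −80 mV and stepped to +40 mV for 2000 ms. Current at the end of the step was taken before and after 3 min of compound, as percent change. Wells needed >30 MΩ seal and 0.6–0.8 nA minimum current. EC50s came from 8-point, threefold dilutions in duplicate.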

[2] = biological target: T1, Potassium voltage-gated channel subfamily KQT member 1; assay: Activation of Kv7.1 channel expressed in CHO cells assessed as depolarization-induced […] after 3 mins by patch clamp assay; assay type: cell-based; in short: as §1
[3] = biological target: Potassium voltage-gated channel subfamily KQT member 2 (Homo sapiens, UniProt O43526); assay: Activation of KCNQ2 channel expressed in CHO cells assessed as depolarization-induced […] after 3 mins by patch clamp assay relative to control; assay type: cell-based
Potassium voltage-gated channel subfamily KQT member 2, sequence (O43526 whole entry): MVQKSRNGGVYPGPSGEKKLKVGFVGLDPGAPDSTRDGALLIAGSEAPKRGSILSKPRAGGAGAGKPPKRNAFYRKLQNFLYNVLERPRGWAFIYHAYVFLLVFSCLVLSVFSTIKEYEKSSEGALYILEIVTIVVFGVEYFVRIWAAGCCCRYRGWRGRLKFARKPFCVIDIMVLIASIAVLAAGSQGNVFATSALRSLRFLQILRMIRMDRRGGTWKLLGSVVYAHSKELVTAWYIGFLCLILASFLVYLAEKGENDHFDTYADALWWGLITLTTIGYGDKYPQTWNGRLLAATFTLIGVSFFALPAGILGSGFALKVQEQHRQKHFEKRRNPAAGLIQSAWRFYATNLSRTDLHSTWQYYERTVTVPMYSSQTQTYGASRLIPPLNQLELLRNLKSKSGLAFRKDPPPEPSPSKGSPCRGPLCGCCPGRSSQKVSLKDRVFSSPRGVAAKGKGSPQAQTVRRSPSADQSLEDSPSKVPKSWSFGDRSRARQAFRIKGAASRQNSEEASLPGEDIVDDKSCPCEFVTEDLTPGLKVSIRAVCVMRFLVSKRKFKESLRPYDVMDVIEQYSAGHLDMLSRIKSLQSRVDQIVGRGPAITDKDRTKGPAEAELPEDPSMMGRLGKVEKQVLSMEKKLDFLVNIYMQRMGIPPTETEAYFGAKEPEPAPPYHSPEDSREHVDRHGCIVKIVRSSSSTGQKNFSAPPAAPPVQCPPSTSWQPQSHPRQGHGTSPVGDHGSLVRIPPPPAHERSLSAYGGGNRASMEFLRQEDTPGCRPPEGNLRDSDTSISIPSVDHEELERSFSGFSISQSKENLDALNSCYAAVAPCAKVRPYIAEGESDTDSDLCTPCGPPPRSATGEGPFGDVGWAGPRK

[4] = system: Plasma; assay: Fraction unbound in human plasma; assay type: ADME, cell-free
In short: (§2)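 Plasma protein binding was measured by rapid equilibrium dialysis, giving the unbound fraction.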

[5] = Intrinsic clearance in human liver microsomes; assay type: ADME, Microsome; conditions: read-out: CLH
In short: (§3)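 Intrinsic clearance was measured in hepatic microsomes, and the data were used to predict hepatic clearance (CL_HEP).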

[6] = biological target: Sodium-dependent dopamine transporter (Homo sapiens) (UniProt Q01959); assay: Inhibition of human DAT at 10 uM
Sodium-dependent dopamine transporter (Homo sapiens), sequence (Q01959 whole entry): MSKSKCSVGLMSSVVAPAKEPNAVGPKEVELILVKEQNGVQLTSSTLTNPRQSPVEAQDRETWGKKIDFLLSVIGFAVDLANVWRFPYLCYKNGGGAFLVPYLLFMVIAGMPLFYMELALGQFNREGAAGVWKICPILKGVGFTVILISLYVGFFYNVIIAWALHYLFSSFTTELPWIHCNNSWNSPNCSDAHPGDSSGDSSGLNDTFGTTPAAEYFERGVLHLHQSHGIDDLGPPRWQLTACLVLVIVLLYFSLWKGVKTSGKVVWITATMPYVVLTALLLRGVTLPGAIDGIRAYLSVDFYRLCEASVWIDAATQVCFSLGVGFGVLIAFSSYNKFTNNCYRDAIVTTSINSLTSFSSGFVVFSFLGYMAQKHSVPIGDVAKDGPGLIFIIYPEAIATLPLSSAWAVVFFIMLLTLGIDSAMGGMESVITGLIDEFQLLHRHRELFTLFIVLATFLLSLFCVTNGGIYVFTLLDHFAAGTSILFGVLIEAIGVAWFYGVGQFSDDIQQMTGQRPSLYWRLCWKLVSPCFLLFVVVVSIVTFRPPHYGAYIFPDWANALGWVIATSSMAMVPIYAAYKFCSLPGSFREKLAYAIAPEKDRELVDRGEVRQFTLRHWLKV
In short: (§4)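 The Lead Profiling binding panel (68 GPCRs, ion channels and transporters) was run at a single point, reading percent inhibition.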

[7] = Intrinsic clearance in rat liver microsomes; assay type: ADME, Microsome; conditions: read-out: CLH; in short: as §3
[8] = biological target: Cannabinoid receptor 1 (Homo sapiens) (UniProt P21554); assay: Inhibition of human CB1 receptor at 10 uM; in short: as §4
Cannabinoid receptor 1 (Homo sapiens), sequence (P21554 whole entry): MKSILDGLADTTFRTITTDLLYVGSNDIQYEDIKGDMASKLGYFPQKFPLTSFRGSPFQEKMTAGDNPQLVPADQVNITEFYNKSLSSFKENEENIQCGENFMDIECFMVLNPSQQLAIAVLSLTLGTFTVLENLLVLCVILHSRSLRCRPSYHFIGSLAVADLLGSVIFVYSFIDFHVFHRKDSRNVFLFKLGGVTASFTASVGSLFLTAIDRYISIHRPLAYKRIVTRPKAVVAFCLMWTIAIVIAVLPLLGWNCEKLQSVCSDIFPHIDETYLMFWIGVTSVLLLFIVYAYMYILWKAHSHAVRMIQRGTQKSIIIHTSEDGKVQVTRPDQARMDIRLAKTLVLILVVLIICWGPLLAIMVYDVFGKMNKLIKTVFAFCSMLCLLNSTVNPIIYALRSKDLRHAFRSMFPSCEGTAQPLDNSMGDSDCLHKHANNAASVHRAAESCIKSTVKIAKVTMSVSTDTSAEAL

[9] = system: Liver microsomes; assay: Drug metabolism in rat liver microsomes assessed as tolyl-oxidation by mass spectrophotometry; assay type: ADME, Microsome
In short: (§5)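 In vitro biotransformation in liver microsomes was examined, with primary metabolic pathways identified by mass spectrometry.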

[10] = biological target: 5-hydroxytryptamine receptor 2B (Homo sapiens) (UniProt P41595); assay: Inhibition of human 5HT2B receptor at 10 uM
5-hydroxytryptamine receptor 2B (Homo sapiens), sequence (P41595 whole entry): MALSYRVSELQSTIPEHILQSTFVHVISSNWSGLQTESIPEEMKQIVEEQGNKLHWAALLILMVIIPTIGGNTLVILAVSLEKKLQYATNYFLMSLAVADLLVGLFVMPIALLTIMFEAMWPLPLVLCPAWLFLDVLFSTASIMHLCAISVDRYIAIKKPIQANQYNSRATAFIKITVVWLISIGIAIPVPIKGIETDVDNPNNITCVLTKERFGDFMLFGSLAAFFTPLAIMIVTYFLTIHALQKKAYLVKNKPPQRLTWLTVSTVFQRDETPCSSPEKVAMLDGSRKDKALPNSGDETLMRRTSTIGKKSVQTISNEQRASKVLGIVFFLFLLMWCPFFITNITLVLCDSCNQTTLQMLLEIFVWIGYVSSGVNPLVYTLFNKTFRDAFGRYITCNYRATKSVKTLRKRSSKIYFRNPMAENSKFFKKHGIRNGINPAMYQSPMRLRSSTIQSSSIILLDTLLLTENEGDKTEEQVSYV
In short: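 Commercial lead-profiling binding panel of up to 68 GPCRs, ion channels and transporters; percent inhibition measured at a single concentration of 10 µM.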

[11] = system: Liver microsomes; assay: Drug metabolism in rat liver microsomes assessed as methoxy-O-demethylation by mass spectrophotometry; assay type: ADME, Microsome; in short: as §5
[12] = biological target: T2, Potassium voltage-gated channel subfamily KQT member 4 (Homo sapiens, UniProt P56696); assay: Activation of KCNQ4 channel expressed in CHO cells assessed as depolarization-induced […] after 3 mins by patch clamp assay relative to control; assay type: cell-based
T2 sequence (P56696 whole entry): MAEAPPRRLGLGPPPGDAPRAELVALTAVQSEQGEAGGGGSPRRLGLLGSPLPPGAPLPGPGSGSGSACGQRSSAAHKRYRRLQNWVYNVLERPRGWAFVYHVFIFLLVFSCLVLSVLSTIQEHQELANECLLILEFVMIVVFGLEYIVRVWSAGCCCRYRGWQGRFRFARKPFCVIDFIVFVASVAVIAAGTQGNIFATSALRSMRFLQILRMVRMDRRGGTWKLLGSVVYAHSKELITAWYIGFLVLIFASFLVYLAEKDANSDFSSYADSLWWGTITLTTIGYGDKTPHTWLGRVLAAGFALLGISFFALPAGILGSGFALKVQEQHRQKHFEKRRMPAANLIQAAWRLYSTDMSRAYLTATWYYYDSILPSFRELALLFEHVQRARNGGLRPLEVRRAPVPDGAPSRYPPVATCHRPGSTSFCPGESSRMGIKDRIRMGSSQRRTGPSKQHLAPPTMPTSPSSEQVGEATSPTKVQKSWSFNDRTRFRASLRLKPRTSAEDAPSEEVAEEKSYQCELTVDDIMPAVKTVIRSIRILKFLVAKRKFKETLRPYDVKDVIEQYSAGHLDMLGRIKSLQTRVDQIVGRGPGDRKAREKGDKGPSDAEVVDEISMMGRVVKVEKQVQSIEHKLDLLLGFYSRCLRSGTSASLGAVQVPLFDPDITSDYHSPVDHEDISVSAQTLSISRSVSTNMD
In short: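 KCNQ4-expressing CHO cells were measured on the same perforated population patch-clamp platform. Cells were held at −70 mV and depolarized to +40 mV, with step current measured at +40 mV before and after 3 min of compound. Effect was calculated as percent change from the pre-compound current in the same well. The 8-point, threefold concentration series was run in duplicate.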

[13] = system: Plasma; assay: Fraction unbound in rat plasma; assay type: ADME, cell-free; in short: as §2
[14] = biological target: T3, Adenosine receptor A3 (Homo sapiens) (UniProt P0DMS8); assay: Inhibition of human adenosine A3 receptor at 10 uM; in short: as §4
T3 sequence (whole entry): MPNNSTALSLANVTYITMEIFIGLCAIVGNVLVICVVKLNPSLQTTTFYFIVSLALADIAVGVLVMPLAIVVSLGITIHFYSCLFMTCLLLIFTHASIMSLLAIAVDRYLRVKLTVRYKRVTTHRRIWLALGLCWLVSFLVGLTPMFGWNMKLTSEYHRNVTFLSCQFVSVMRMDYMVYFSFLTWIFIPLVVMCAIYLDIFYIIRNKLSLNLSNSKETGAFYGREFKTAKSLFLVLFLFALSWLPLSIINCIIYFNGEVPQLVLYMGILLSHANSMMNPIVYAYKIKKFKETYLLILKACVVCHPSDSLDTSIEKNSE

[15] = system: Liver microsomes; assay: Drug metabolism in human liver microsomes assessed as tolyl-oxidation by mass spectrophotometry; assay type: ADME, Microsome; in short: as §5
[16] = system: Liver microsomes; assay: Drug metabolism in human liver microsomes assessed as methoxy-O-demethylation by mass spectrophotometry; assay type: ADME, Microsome; in short: as §5

For COc1ccc(-c2csc(NC(=O)[C@H]3CCCCN3S(=O)(=O)c3ccccc3)n2)cc1, the Emax [1] was 359% and the EC50 [2] was 1470 nM.
With COc1ccc(-c2csc(NC(=O)[C@@H]3CCCCN3S(=O)(=O)c3ccccc3)n2)cc1 the EC50 [2] was over 30000 nM.
COc1ccc(-c2csc(NC(=O)[C@H]3CCCCN3S(=O)(=O)c3ccc(C)cc3)n2)cc1 showed an EC50 [3] of over 30000 nM, a Fu [4] of 0.6% and a CLint scaled [5] of 18 mL/min/kg. It also gave an inhibition [6] of 54%, a CLint scaled [7] of 64.7 mL/min/kg and an inhibition [8] of 97%. The Drug metabolism [9] was “Active”, the inhibition [10] was 66% and the Drug metabolism [11] was “Active”. It also gave an EC50 [12] of over 30000 nM, a Fu [13] of 0.7% and an inhibition [14] of 73%. The Drug metabolism [15] was “Active” and the Drug metabolism [16] was “Active”.
For O=C(Nc1nc(-c2ccc(OC(F)(F)F)cc2)cs1)[C@H]1CCCCN1S(=O)(=O)c1ccc(OC(F)(F)F)cc1, the CLint scaled [5] was 7.9 mL/min/kg, the CLint scaled [7] was 20.6 mL/min/kg and the Activity ([2]; human, cho, 0.05 h) was “Not Active”.
COc1ccc(-c2csc(NC(=O)[C@H]3CCCCN3S(=O)(=O)c3ccc4c(c3)OCO4)n2)cc1 showed an Emax [1] of 178% and an EC50 [2] of 780 nM.
COc1ccc(-c2csc(NC(=O)C3CCCCN3S(=O)(=O)c3ccccc3)n2)cc1 (racemic) gave an Emax [1] of 285% and an EC50 [2] of 1690 nM.
